This is an account of results in ChEMBL document CHEMBL4725242, “Discovery of GS-9688 (Selgantolimod) as a Potent and Selective Oral Toll-Like Receptor 8 Agonist for the Treatment of Chronic Hepatitis B” (J Med Chem, 2020).

Calls of active or inactive are those of the source.

The target in data set [1] is T1, C-type lectin domain family 4 member E (Homo sapiens) (UniProt Q9ULY5).
T1 sequence (whole entry): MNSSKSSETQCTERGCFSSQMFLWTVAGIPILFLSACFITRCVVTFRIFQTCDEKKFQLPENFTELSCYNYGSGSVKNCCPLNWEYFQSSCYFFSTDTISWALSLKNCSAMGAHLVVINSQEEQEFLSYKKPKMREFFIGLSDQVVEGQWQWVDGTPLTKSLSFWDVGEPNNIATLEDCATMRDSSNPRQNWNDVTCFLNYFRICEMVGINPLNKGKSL
Kind of data set: Agonist activity at human Mincle receptor up to 10 uM. To be noted: dose microM <=10.

The nature of data set [2]: Oral bioavailability in Beagle dog at 0.5 mg/kg administered via gavage by HPLC-MS analysis. The format is ADME, organism-based, Canis lupus familiaris. To be noted: in vivo. In a few lines: (§1)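 Oral dosing in 2% ethanol/40% PEG 300/58% 0.01N HCl: Sprague Dawley rats 5 mg/kg, beagle dogs 0.5 mg/kg, cynomolgus monkeys 3 mg/kg.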
The species entered for another data set is Homo sapiens. Kind of data set: Selectivity ratio of EC50 for TLR7 in human cryopreserved PBMC assessed as induction of IFNalpha production to EC50 for TLR8 in human cryopreserved PBMC assessed as induction of IL-12p40 production. In a few lines: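 Cryopreserved healthy-donor human PBMC, recovered 2 h at 37°C/5% CO2, then 100k cells/well in RPMI/10% FBS exposed 24 h at 37°C to a 10-point half-log dilution series (0.5% final DMSO). Supernatant IFNα-2a quantified by MSD electrochemiluminescence immunoassay. Normalized to 10 µM GS-9620 positive and DMSO negative controls; EC50 from 4-parameter logistic fit. For the ratio, divided by the IL-12p40 EC50 from the same PBMC screen.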

Data set [3] is described as follows: Selectivity index, ratio of CC50 for human MT4 cells to EC50 for TLR8 in human cryopreserved PBMC assessed as induction of IL-12p40 production.
In data set [4] the target is T2, C-type lectin domain family 7 member A (Homo sapiens) (UniProt Q9BXN2).
T2 sequence (whole entry): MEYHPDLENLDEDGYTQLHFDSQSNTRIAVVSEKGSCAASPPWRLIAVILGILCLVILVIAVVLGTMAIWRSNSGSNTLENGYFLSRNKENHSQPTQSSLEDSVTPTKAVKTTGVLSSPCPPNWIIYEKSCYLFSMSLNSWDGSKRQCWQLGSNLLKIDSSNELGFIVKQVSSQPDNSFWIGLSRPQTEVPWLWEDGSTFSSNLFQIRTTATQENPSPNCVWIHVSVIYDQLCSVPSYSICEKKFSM
The experiment in a line: Agonist activity at human Dectin1a expressed in HEK293 cells assessed as increase in NF-kappaB activation up to 10 uM incubated for 24 hrs by quanti-blue SEAP reporter gene assay. The format is cell-based. As to conditions: dose microM <=10, time 24.0 hrs. In a few lines:
(§2)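 HEK293 cells stably expressing individual human TLRs or other innate immune receptors, used as reporter gene assays. Minimum effective concentration defined as the level giving a 3-fold rise over background.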
(In general: A reporter such as luciferase makes a cellular process visible.)

Data set [5] in a line: AUC (infinity) in Sprague-Dawley rat at 5 mg/kg, po administered via gavage by HPLC-MS analysis. The arrangement: time infinity, route oral, dose 5 mg/kg. As to conditions: in vivo. The format is ADME, organism-based. In a few lines:
as §1

In another data set the target is T3, Toll-like receptor 8 (Homo sapiens, UniProt Q9NR97).
T3 sequence (Q9NR97 whole entry): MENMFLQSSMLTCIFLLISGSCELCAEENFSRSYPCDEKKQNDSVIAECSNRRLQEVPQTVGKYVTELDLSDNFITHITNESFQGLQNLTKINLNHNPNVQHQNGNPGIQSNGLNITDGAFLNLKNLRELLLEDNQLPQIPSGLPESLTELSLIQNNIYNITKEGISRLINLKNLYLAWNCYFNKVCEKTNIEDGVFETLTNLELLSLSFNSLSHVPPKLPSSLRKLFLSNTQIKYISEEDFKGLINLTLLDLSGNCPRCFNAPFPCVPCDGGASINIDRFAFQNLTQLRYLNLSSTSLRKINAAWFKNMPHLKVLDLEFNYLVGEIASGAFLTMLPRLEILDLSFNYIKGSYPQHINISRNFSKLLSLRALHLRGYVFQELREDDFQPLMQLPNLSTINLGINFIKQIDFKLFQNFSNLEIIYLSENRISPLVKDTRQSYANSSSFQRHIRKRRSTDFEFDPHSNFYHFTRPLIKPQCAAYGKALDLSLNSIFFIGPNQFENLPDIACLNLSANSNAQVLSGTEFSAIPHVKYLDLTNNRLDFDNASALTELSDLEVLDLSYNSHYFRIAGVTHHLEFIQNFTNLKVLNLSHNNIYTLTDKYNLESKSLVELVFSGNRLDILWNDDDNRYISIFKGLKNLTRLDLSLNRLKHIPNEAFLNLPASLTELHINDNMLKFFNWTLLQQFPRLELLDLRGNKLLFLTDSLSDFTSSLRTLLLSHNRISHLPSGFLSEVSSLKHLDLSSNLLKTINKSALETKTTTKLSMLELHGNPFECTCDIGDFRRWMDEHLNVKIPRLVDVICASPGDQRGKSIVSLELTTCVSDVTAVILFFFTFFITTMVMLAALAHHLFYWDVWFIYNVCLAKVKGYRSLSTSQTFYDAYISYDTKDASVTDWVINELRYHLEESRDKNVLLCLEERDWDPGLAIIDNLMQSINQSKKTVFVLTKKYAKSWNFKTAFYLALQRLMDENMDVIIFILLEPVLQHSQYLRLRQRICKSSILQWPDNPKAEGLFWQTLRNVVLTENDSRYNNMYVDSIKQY
Kind of data set: Agonist activity at TLR8 in human cryopreserved PBMC assessed as induction of IL-12p40 production measured after 24 hrs.

Data set [6] is described as follows: Half life in cynomolgus monkey at 0.1 mg/kg, iv administered as 30 mins infusion by HPLC-MS analysis. The class given is ADME, organism-based, Macaca fascicularis. To be noted: in vivo. In a few lines:
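30-min intravenous infusion: Sprague Dawley rats 1 mg/kg, beagle dogs 0.25 mg/kg, cynomolgus monkeys 0.1 mg/kg; n = 3 per species, reported as mean ± SD.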

Data set [7] is described as follows: Drug excretion in bile duct-cannulated Sprague-Dawley rat urine. The class given is ADME. To be noted: in vivo.
The nature of data set [8]: Dissociation constant, pKa of the compound. The class given is physicochemical.
Data set [9] can be described thus: Cytotoxicity against human MT4 cells assessed as reduction in cell viability measured after 4 to 5 days by celltiter-glo assay. The format is cell-based. As to conditions: time 4-5 day. On the technique in general: ATP-based viability assays read luminescence as a measure of living cells.
The target in data set [10] is Toll-like receptor 5 (Homo sapiens) (UniProt O60602). The experiment in a line: Agonist activity at human TLR5 expressed in HEK293 cells assessed as increase in NF-kappaB activation up to 10 uM incubated for 24 hrs by quanti-blue SEAP reporter gene assay. As to conditions: dose microM <=10, time 24.0 hrs. The format is cell-based. An outline of the steps:
as §2

Data set [11] can be described thus: Cmax in cynomolgus monkey at 3 mg/kg, po administered via gavage by HPLC-MS analysis. The format is ADME, organism-based, Macaca fascicularis. The arrangement: route oral, dose 3 mg/kg. As to conditions: in vivo. An outline of the steps:
as §1

Chain of Toll-like receptor 5 (Homo sapiens) (O60602 whole entry): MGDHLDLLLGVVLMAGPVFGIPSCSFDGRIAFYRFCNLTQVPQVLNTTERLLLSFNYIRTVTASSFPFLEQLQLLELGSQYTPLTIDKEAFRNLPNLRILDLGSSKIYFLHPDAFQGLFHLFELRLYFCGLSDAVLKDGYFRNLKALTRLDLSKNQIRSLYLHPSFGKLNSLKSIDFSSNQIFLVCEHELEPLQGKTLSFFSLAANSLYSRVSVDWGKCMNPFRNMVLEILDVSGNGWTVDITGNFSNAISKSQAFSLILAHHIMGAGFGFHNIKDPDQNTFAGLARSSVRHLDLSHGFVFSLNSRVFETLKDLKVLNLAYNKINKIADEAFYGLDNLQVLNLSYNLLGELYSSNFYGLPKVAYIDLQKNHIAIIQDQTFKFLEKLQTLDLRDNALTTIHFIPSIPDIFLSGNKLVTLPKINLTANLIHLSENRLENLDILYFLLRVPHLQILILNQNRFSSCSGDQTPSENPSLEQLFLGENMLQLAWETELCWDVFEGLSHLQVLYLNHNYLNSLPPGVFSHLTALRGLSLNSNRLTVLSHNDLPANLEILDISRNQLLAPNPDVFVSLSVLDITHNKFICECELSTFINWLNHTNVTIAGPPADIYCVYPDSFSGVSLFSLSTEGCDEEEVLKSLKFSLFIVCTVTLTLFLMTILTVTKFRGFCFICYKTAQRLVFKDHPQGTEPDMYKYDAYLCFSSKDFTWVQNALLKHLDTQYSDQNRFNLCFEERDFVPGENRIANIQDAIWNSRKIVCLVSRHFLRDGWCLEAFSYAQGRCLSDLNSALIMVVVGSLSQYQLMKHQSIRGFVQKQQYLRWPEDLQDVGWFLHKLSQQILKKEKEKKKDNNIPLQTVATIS

What is called bioavailability is the share of a dose that reaches the circulation, judged against a reference dose that is usually intravenous. By AUC(0-inf) is commonly meant total exposure, with the tail of the curve extrapolated. By EC50 is commonly meant the concentration giving half of the maximal effect. As a reminder, the half-life is the time needed for the level to fall by half in the phase considered. Usually pKa stands for the pH at which an ionisable group is half protonated. One may read the CC50 as the concentration giving 50% cytotoxicity. As usually defined, the Cmax is the maximum level reached in the sampled fluid or tissue. As to `CCCC[C@](C)(CO)Nc1nc(N)nc2cc(F)cnc12` [SELGANTOLIMOD], the result in [1], in [4] and in data set [10] was inactive. Moreover, the bioavailability in data set [2] is 0.8%. For the same molecule, the Ratio EC50 in the data set filed under Homo sapiens is above 185. For the same molecule, in data set [3], the “Ratio CC50/EC50” value worked out at 77. In data set [5], this molecule yielded an AUC(0-inf) of 0.827 µM·h. Further, the EC50 on Toll-like receptor 8 amounted to 0.22 µM. For the same molecule, the half-life in data set [6] was 40.2 min. In addition, in data set [7], the Drug excretion entry is listed as “Active”. In [8], this molecule came in with a pKa of 6.3. Moreover, in data set [9], the CC50 stood at 17 µM. Also, the Cmax in data set [11] was 1.2 nM.
